Active and inactive are the calls of the source. The rule behind the calls is not given here.
Key:
Schistosoma mansoni [1] = experiment: Antischistosomal activity against Schistosoma mansoni BH schistosomula assessed as multiple vacuole appearance at 20 uM after 48 hrs by HCS microscopic analysis; assay type: functional, organism-based
In short: (§1)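 Cercariae vortexed at maximum speed for 5 min to shed tails and transform to schistosomula. Larvae resuspended in Medium 169 at 120 per well and held overnight under 5% CO2 before dosing. Exposed 48 h at 20 μM, vehicle DMSO 0.625%. Automated bright-field HCS imaging; Bayesian phenotype and motility scores adjusted to DMSO control wells on each plate.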

Papain = target: T1, Papain (Carica papaya, UniProt P00784); experiment: Inhibition of papaya papain using Z-FR-AMC fluorogenic peptide substrate preincubated for 5 mins followed by substrate addition
T1 sequence (P00784 whole entry): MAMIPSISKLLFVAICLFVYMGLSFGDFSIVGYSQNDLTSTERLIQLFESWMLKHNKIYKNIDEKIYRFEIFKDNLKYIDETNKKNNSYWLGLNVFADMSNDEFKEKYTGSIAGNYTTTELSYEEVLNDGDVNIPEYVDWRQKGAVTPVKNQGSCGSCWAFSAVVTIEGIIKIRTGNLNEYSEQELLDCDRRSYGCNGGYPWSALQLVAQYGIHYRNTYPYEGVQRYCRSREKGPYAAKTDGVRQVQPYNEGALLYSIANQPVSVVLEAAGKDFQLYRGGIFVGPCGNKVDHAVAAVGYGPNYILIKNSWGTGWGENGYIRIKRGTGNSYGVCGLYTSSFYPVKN
In short: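 Papain (5 μg/mL) in 100 mM sodium acetate, pH 3.5, at 37 °C. Pre-incubated 5 min with compound at 20 and 100 μM, then reaction started with 50 μM Z-FR-AMC fluorogenic substrate. E-64 used as positive control.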

Schistosoma mansoni [2] = experiment: Antischistosomal activity against Schistosoma mansoni BH schistosomula assessed as rounding appearance of schistosomula at 20 uM after 48 hrs by HCS microscopic analysis; assay type: functional, organism-based; in short: as §1
Schistosoma mansoni [3] = experiment: Antischistosomal activity against adult female Schistosoma mansoni BH assessed as inhibition of parasite motility at 20 to 100 uM after 48 to 72 hrs in absence of 0.01% triton X-100 by colloidal aggregation assay; assay type: functional, organism-based
In short: (§2)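 Perfused adult worms held singly in complete DMEM at 37 °C, 5% CO2. Incubated with compound at 20 and 100 μM, with or without Triton X-100 (0.01%). HCS motility measured at 48 and 72 h, and activity with detergent compared with activity without it.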

Schistosoma mansoni [4] = experiment: Antischistosomal activity against Schistosoma mansoni BH schistosomula assessed as inhibition of parasite motility at 20 uM after 48 hrs by HCS microscopic analysis; assay type: functional, organism-based; in short: as §1
Schistosoma mansoni [5] = experiment: Antischistosomal activity against adult male Schistosoma mansoni BH assessed as inhibition of parasite motility at 20 to 100 uM after 48 to 72 hrs in absence of 0.01% triton X-100 by colloidal aggregation assay; assay type: functional, organism-based; in short: as §2
Schistosoma mansoni [6] = experiment: Antischistosomal activity against adult male Schistosoma mansoni BH assessed as inhibition of parasite motility up to 72 hrs by HCS microscopic analysis; assay type: functional, organism-based
In short: (§3)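 Adult worms perfused from portal hepatic and mesenteric veins of Swiss mice 42–49 days after percutaneous infection with 150 ± 10 cercariae. Worms held singly in DMEM with 10% FCS and 2 mM L-glutamine overnight at 37 °C, 5% CO2. Exposed to 0.10–100 μM against 0.1% DMSO, imaged at 0, 24, 48 and 72 h. Motility from image-overlap AdjustedRandIndex; EC50 from dose-response curves.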

Schistosoma mansoni [7] = experiment: Antischistosomal activity against adult female Schistosoma mansoni BH assessed as inhibition of parasite motility up to 72 hrs by HCS microscopic analysis; assay type: functional, organism-based; in short: as §3
Schistosoma mansoni [8] = experiment: Antischistosomal activity against Schistosoma mansoni BH schistosomula assessed as inhibition of parasite motility after 48 hrs by HCS microscopic analysis; assay type: functional, organism-based
In short: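 Schistosomula obtained from cercariae by vortex tail shedding (5 min), held overnight in Medium 169 under 5% CO2 at 120 per well. Dosed at 0.31–20 μM against DMSO 0.625% for 48 h. Motility taken by automated bright-field imaging as average object displacement, adjusted to DMSO control wells. EC50 from a four-parameter logistic fit.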

Schistosoma mansoni [9] = experiment: Antischistosomal activity against Schistosoma mansoni BH schistosomula assessed as morphological changes at 20 uM after 48 hrs by HCS microscopic analysis; assay type: functional, organism-based; in short: as §1
Schistosoma mansoni [10] = experiment: Antischistosomal activity against adult female Schistosoma mansoni BH assessed as inhibition of parasite motility at 20 to 100 uM after 48 to 72 hrs in presence of 0.01% triton X-100 by colloidal aggregation assay; assay type: functional, organism-based; in short: as §2
Schistosoma mansoni [11] = experiment: Antischistosomal activity against adult male Schistosoma mansoni BH assessed as inhibition of parasite motility at 20 to 100 uM after 48 to 72 hrs in presence of 0.01% triton X-100 by colloidal aggregation assay; assay type: functional, organism-based; in short: as §2
[12] = Cytotoxicity against human WSS1 cells assessed as reduction in cell viability after 48 hrs by resazurin assay; assay type: cell-based
In short: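 Human kidney WSS-1 epithelial cells grown in DMEM (4.5 g/L glucose, 10% FBS, gentamicin) and seeded at 5×10^4 cells/mL. Dosed 20 h later at 0.2–400 μM for 48 h at 37 °C, 5% CO2. Resazurin (final 0.01 mg/mL) added 4 h before the end; resorufin fluorescence read at ex 560/em 590 nm. Viability taken relative to DMSO (0.2–0.8%); CC50 from a four-parameter logistic fit.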

Schistosoma mansoni [13] = experiment: Antischistosomal activity against Schistosoma mansoni BH schistosomula assessed as darkening of schistosomula at 20 uM after 48 hrs by HCS microscopic analysis; assay type: functional, organism-based; in short: as §1
Schistosoma mansoni [14] = experiment: Antischistosomal activity against adult male Schistosoma mansoni BH assessed as inhibition of parasite motility after 72 hrs by HCS microscopic analysis; assay type: functional, organism-based
In short: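 Adult worms perfused from portal hepatic and mesenteric veins of Swiss mice 42–49 days after percutaneous infection with 150 ± 10 cercariae; males placed singly in wells in DMEM with 10% fetal calf serum, 2 mM L-glutamine, penicillin and streptomycin; held overnight at 37 °C, 5% CO2. Exposed to 0.10–100 μM, DMSO 0.1% control. Image-based motility (overlap index) read at 72 h; EC50 from dose-response.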

[15] = target: T2, Thioredoxin glutathione reductase (Schistosoma mansoni, UniProt Q962Y6); experiment: Inhibition of Schistosoma mansoni TGR
T2 sequence (Q962Y6 whole entry): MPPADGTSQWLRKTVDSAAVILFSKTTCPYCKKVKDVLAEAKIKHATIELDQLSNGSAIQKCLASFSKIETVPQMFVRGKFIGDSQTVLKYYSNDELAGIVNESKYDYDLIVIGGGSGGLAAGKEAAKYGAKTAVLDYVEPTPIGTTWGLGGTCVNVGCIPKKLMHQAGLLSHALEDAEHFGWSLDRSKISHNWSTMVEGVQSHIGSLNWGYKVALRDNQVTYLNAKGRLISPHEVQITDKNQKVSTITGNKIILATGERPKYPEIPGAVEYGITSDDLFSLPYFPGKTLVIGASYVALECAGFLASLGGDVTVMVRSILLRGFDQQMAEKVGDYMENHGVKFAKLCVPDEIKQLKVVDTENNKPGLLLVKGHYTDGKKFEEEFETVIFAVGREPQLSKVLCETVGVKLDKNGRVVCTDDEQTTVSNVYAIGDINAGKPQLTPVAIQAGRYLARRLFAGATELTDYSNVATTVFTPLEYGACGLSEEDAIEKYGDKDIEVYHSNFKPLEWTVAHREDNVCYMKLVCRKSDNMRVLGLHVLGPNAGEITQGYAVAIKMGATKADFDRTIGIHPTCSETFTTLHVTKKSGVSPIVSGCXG

| SMILES | Activity (Schistosoma mansoni [1]) | IC50 (Papain) | Activity (Schistosoma mansoni [2]) | inhibition (Schistosoma mansoni [3]) | motility inhibition activity call (Schistosoma mansoni [4]) | inhibition (Schistosoma mansoni [5]) | EC50 (Schistosoma mansoni [6]) | EC50 (Schistosoma mansoni [7]) | EC50 (Schistosoma mansoni [8]) | Activity (Schistosoma mansoni [9]) | inhibition (Schistosoma mansoni [10]) | inhibition (Schistosoma mansoni [11]) | CC50 [12] | Activity (Schistosoma mansoni [13]) | EC50 (Schistosoma mansoni [14]) | IC50 [15] |
| --- | --- | --- | --- | --- | --- | --- | --- | --- | --- | --- | --- | --- | --- | --- | --- | --- |
| O=S(=O)(Cc1ccccc1)c1nc2ccccc2s1 | Active | > 100 µM | Active | Active | Active | Active | 21.1 µM | 4.91 µM | 2.62 µM | Active | Active | Active | 28.5 µM | Active | – | – |
| O=C(C1CCCCC1)N1CC(=O)N2CCc3ccccc3C2C1 (stereo not drawn) [PRAZIQUANTEL] | – | – | – | – | – | – | – | 0.64 µM | 1.9 µM | – | – | – | > 400 µM | – | 0.22 µM | – |
| Cc1noc(/C=C/c2ccccn2)c1[N+](=O)[O-] | Active | > 100 µM | Active | Active | Active | Active | 6.43 µM | 5.68 µM | 3.23 µM | Active | Active | Active | 16.4 µM | Active | – | – |
| N#Cc1cn(-c2ccccc2)nc1-c1ccco1 | – | – | – | – | Active | – | – | – | > 20 µM | Active | – | – | – | – | – | – |
| O=C(CSc1ccccn1)Nc1nonc1[N+](=O)[O-] | – | – | – | – | – | – | – | – | – | – | – | – | – | – | – | 7.08 µM |
| CC(=O)c1ccc(NCCC(=O)c2cccs2)cc1 | – | – | – | – | Active | – | – | – | > 20 µM | Active | – | – | – | – | – | – |
| COc1ccc(C(=O)c2no[n+]([O-])c2C(=O)c2ccc(OC)cc2)cc1 | – | – | – | – | – | – | – | – | – | – | – | – | – | – | – | 0.1 µM |
| O=C1CC(Sc2nnc[nH]2)C(=O)N1c1ccc(I)cc1 (stereo not drawn) | – | > 100 µM | – | – | Active | – | 10.2 µM | 17.9 µM | > 20 µM | Active | – | – | 133 µM | – | – | – |
| COc1ccc(/C=C/[N+](=O)[O-])cc1OC | – | > 100 µM | – | Active | Active | Active | 29.8 µM | 5.77 µM | > 20 µM | Active | Active | Active | 17.5 µM | – | – | – |

Source: ChEMBL document CHEMBL4425145, “Discovery of New Anti-Schistosomal Hits by Integration of QSAR-Based Virtual Screening and High Content Screening” (J Med Chem, 2016)
